Converted amounts (≈) assume the structure as drawn. The source made the active and inactive calls. The calls are words filed in the database; no cut-off is given here.
Columns and labels:
[1] = test system: Mycobacterium tuberculosis; test: Antimycobacterial activity against Mycobacterium tuberculosis H37Rv ATCC 27294 assessed as growth inhibition by radiometric BACTEC assay; format: functional
[2] = Selectivity index, ratio of IC50 for african green monkey Vero cells to MIC for Mycobacterium tuberculosis H37Rv ATCC 27294; format: functional
Procedure, shortened: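 SI taken as CC50 in VERO cells divided by MIC90 against Mtb H37Rv (ATCC 27294). CC50 comes from a non-radioactive cell proliferation assay run alongside the MIC determination. MIC90 is the lowest concentration giving ≥90% growth inhibition in a radiometric BACTEC 12B-medium assay.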

[3] = test system: Vero; test: (§1) Cytotoxicity against african green monkey Vero cells by non-radioactive cell proliferation assay; format: cell-based; conditions: chlorocebus sabaeus, vero
[4] = test system: Mycobacterium tuberculosis; test: Antimycobacterial activity against Mycobacterium tuberculosis H37Rv ATCC 27294 assessed as growth inhibition at 6.25 ug/ml by radiometric BACTEC assay; format: functional
Procedure, shortened: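 Primary screen at a single 6.25 µg/mL in radiometric BACTEC 12B medium. Value is percent growth inhibition.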

[5] = Selectivity index, ratio of CC50 for african green monkey Vero cells to MIC for Mycobacterium tuberculosis H37Rv ATCC 27294; format: functional
Procedure, shortened: (§2)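 SI calculated as VERO CC50 (non-radioactive proliferation assay) divided by H37Rv MIC90 from radiometric BACTEC in 12B medium.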

[6] = as §1; format: cell-based; conditions: chlorocebus sabaeus, Vero cells
[7] = test system: Mycobacterium tuberculosis; test: Antitubercular activity against Mycobacterium tuberculosis infected in gamma interferon gene-disrupted (GKO) C57BL/6 mouse model assessed as reduction of bacterial load in spleen; format: functional
[8] = test system: Mus musculus; test: Acute toxicity in mouse infected with Mycobacterium tuberculosis at 100 to 500 mg/kg; format: organism-based; parameters: dose 100-500 mg/kg; conditions: in vivo
[9] = Selectivity index, ratio of CC50 for african green monkey Vero cells to MIC90 for Mycobacterium tuberculosis H37Rv ATCC 27294; format: functional; procedure, shortened: as §2
[10] = test system: Mycobacterium tuberculosis; test: Antimycobacterial activity against Mycobacterium tuberculosis H37Ra ATCC 25177 assessed as growth inhibition by Alamar blue microdilution broth assay; format: functional
Procedure, shortened: (§3)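 Alamar blue colorimetric microdilution in Middlebrook 7H9 broth with 0.2% glycerol and ADC enrichment. Primary screen at 1.28 and 12.8 µg/mL. Actives (≤12.8 µg/mL) retested in two-fold dilutions. MIC99 is the lowest concentration giving complete growth inhibition.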

[11] = test system: Mycobacterium avium; test: Antimycobacterial activity against Mycobacterium avium Nj211 assessed as growth inhibition by Alamar blue microdilution broth assay; format: functional; procedure, shortened: as §3
[12] = test system: Mycobacterium tuberculosis; test: Antitubercular activity against Mycobacterium tuberculosis infected in gamma interferon gene-disrupted (GKO) C57BL/6 mouse model assessed as reduction of bacterial load in lungs; format: functional
[13] = test system: Mycobacterium tuberculosis; test: Antimycobacterial activity against Mycobacterium tuberculosis Erdman assessed as growth inhibition by Alamar blue assay; format: functional
[14] = test system: Mycobacterium tuberculosis; test: Antimycobacterial activity against Mycobacterium tuberculosis H37Rv ATCC 27294 assessed as growth inhibition by Alamar blue assay; format: functional
[15] = test system: Mycobacterium tuberculosis; test: Antimycobacterial activity against p-aminosalicylic acid-resistant Mycobacterium tuberculosis assessed as growth inhibition by Alamar blue assay; format: functional
[16] = test system: Mycobacterium tuberculosis; test: Antimycobacterial activity against Mycobacterium tuberculosis H37Rv ATCC 27294 assessed as growth inhibition by radiometric BACTEC assay in presence of 6.5 uM beta-lactam antibiotic, Meropenem; format: functional

Structure (SMILES)	MIC [1]	inhibition at 6.25 µg/mL [4]	Selectivity Index [5]	CC50 [6]	inhibition [4]	log10cfu [7]	Activity [8]	log10cfu [12]	MIC90 [13]	MIC90 [14]	other results
Cc1nc(N)c2ncn([C@@H]3O[C@H](CO)[C@@H](O)[C@H]3O)c2n1 [2-METHYLADENOSINE]	3 µg/mL (≈ 10.7 µM)	99%									Selectivity Index [2]: >1000; IC50 [3]: 1000 µg/mL (≈ 3560 µM)
CCCCCCCCCCSc1ncnc2c1ncn2CC(=O)OC(C)(C)C	3.13 µg/mL (≈ 7.7 µM)		>3.19	> 10 µg/mL	inactive						
CCCCCCCCCCCCOc1nc(N)nc2[nH]cnc12		94%				-0.05	Non-toxic	-0.141			Selectivity Index [9]: >12.8; MIC90 [1]: 0.78 µg/mL (≈ 2.44 µM); MIC99 [10]: > 6.4 µg/mL; MIC99 [11]: > 6.4 µg/mL; CC50 [3]: > 10 µg/mL
CCCCCCCCCCCCSc1ncnc2c1ncn2CC(=O)OCC	0.78 µg/mL (≈ 1.92 µM)		>12.8	> 10 µg/mL	inactive	0.2	Non-toxic	0.46	3.13 µg/mL (≈ 7.7 µM)	3.13 µg/mL (≈ 7.7 µM)	MIC90 [15]: 3.13 µg/mL (≈ 7.7 µM)
CCCCCCCCCCSc1ncnc2c1ncn2CC(=O)OCC	1.56 µg/mL (≈ 4.12 µM)		>40	> 62.5 µg/mL	inactive				12.5 µg/mL (≈ 33 µM)	6.25 µg/mL (≈ 16.5 µM)	
CSc1ncnc2c1ccn2CC(=O)Nc1ccc(C)c(C)c1					inactive						IC90 [1]: > 100 µM; IC90 [16]: 7.31 µM

From ChEMBL document CHEMBL2346635, “6-Oxo and 6-thio purine analogs as antimycobacterial agents” (Bioorg Med Chem, 2013)
